Consider 5 compounds from ChEMBL document CHEMBL2346536, “Biscatecholate-monohydroxamate mixed ligand siderophore-carbacephalosporin conjugates are selective sideromycin antibiotics that target Acinetobacter baumannii” (2013).

One assay concerns Escherichia coli. Briefly: Antibacterial activity against Escherichia coli ATCC 25922 after 18 hrs by broth microdilution method. The assay is classed as functional. Particulars: ATCC 25922, 18 h. The method in brief:
(§1)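 Broth microdilution MICs per CLSI guidelines, read by visual end point; each compound tested in triplicate.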
A general note: In broth dilution the organism is exposed to a series of concentrations in liquid medium.

The subject of another assay is Klebsiella aerogenes. Briefly: Antibacterial activity against Enterobacter aerogenes ATCC 35029 after 18 hrs by broth microdilution method. Format: functional. Particulars: ATCC 35029, 18 h. The method in brief: as §1
For assay [1], the system named is Staphylococcus aureus. Briefly: Antibacterial activity against Staphylococcus aureus SG 511 after 18 hrs by broth microdilution method. Particulars: SG 511, 18 h. The assay is classed as functional. The procedure, abridged: as §1
A further assay has as its system Enterococcus faecium. Briefly: Antibacterial activity against Enterococcus faecium NCTC 7171 after 18 hrs by broth microdilution method. The assay is classed as functional. Particulars: NCTC 7171, 18 h. The procedure, abridged: as §1
In the next assay the test system is Klebsiella pneumoniae. Nature of the assay: Antibacterial activity against Klebsiella pneumoniae ATCC 700603 after 18 hrs by broth microdilution method. The assay is classed as functional. The note with it: ATCC 700603, 18 h. The procedure, abridged:
as §1

The subject of assay [2] is Acinetobacter baumannii. Nature of the assay: Antibacterial activity against Acinetobacter baumannii ATCC 17961 after 18 hrs by broth microdilution method. Format: functional. The note with it: ATCC 17961, 18 h. The method in brief: as §1
A further assay relates to Pseudomonas aeruginosa. Briefly: Antibacterial activity against Pseudomonas aeruginosa ATCC 27853 after 18 hrs by broth microdilution method. The assay is classed as functional. Particulars: ATCC 27853, 18 h. The procedure, abridged: as §1
For assay [3], the system named is Staphylococcus aureus. Briefly: Antibacterial activity against Staphylococcus aureus SG 511 in Fe(3)-deficient Mueller-Hinton no.2 broth media after 18 hrs by broth microdilution method. The note with it: SG 511, 18 h. Format: functional. The procedure, abridged:
(§2)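 CLSI broth microdilution in cation-adjusted Mueller–Hinton no. 2 broth. The iron-deficient broth contained 100 μM 2,2′-bipyridine and the iron-supplemented broth 100 μM FeCl₃. MIC was read by visual end point, each compound in triplicate.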

For assay [4], the system named is Staphylococcus aureus. Briefly: Antibacterial activity against Staphylococcus aureus SG 511 in Fe(3)-supplemented Mueller-Hinton no.2 broth media after 18 hrs by broth microdilution method. Format: functional. Particulars: SG 511, 18 h. The procedure, abridged:
as §2

Assay [5] has as its system Acinetobacter baumannii. Nature of the assay: Antibacterial activity against Acinetobacter baumannii ATCC 17961 in Fe(3)-deficient Mueller-Hinton no.2 broth media after 18 hrs by broth microdilution method. Format: functional. The note with it: ATCC 17961, 18 h. The procedure, abridged:
as §2

The subject of assay [6] is Acinetobacter baumannii. Briefly: Antibacterial activity against Acinetobacter baumannii ATCC 17961 in Fe(3)-supplemented Mueller-Hinton no.2 broth media after 18 hrs by broth microdilution method. Format: functional. Particulars: ATCC 17961, 18 h. The method in brief: as §2
The subject of assay [7] is Staphylococcus aureus. Briefly: Antibacterial activity against Staphylococcus aureus SG 511 in Fe(3)-supplemented Mueller-Hinton no.2 broth media assessed as diameter of growth inhibition zone after 18 to 24 hrs by agar diffusion assay. Format: functional, organism-based. The procedure, abridged:
(§3)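 Modified Kirby–Bauer agar diffusion on Mueller–Hinton no. 2 agar, made iron-deficient with 100 μM 2,2′-bipyridine or iron-supplemented with 100 μM FeCl₃. Read-out was growth inhibition zone diameter (mm), averaged over three independent trials.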

The subject of assay [8] is Staphylococcus aureus. Nature of the assay: Antibacterial activity against Staphylococcus aureus SG 511 in Fe(3)-deficient Mueller-Hinton no.2 broth media assessed as diameter of growth inhibition zone after 18 to 24 hrs by agar diffusion assay. Format: functional, organism-based. The procedure, abridged:
as §3
For orientation: A growth-free zone around the sample is the usual read-out of agar diffusion tests.

Assay [9] deals with Acinetobacter baumannii. Briefly: Antibacterial activity against Acinetobacter baumannii ATCC 17961 in Fe(3)-supplemented Mueller-Hinton no.2 broth media assessed as diameter of growth inhibition zone after 18 to 24 hrs by agar diffusion assay. Format: functional. The procedure, abridged:
as §3

The subject of assay [10] is Acinetobacter baumannii. Briefly: Antibacterial activity against Acinetobacter baumannii ATCC 17961 in Fe(3)-deficient Mueller-Hinton no.2 broth media assessed as diameter of growth inhibition zone after 18 to 24 hrs by agar diffusion assay. Format: functional. The procedure, abridged:
as §3

For assay [11], the system named is Staphylococcus aureus. Briefly: Antibacterial activity against Staphylococcus aureus SG 511 at 0.5 mM after 18 to 24 hrs by agar diffusion assay in presence of Fe3-complex of N-[5-(3-{[4-(2,3-Dihydroxy-benzoylamino)-butyl]-[3-(2,3-dihydroxy-benzoylamino)-propyl]-carbamoyl}-propionylamino)-pentyl]-N-hydroxy-succinamic acid. The assay is classed as functional, organism-based. The procedure, abridged: (§4)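 Paper-strip competition on agar. LB cultures grown 18–24 h were suspended in 0.9% saline at […] (0.5 McFarland), then 0.1 mL was mixed into 34 mL MHII agar + 2,2′-bipyridine at 47 °C. Strips were soaked in 0.5 mM sideromycin or 2.0 mM siderophore (1:10 DMSO:MeOH). Plates ran 37 °C for 18–24 h and were photographed at 48 h.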

Assay [12] relates to Staphylococcus aureus. Briefly: Antibacterial activity against Staphylococcus aureus SG 511 at 0.5 mM after 18 to 24 hrs by agar diffusion assay in presence of N-[5-(3-{[4-(2,3-Dihydroxy-benzoylamino)-butyl]-[3-(2,3-dihydroxy-benzoylamino)-propyl]-carbamoyl}-propionylamino)-pentyl]-N-hydroxy-succinamic acid. The assay is classed as functional, organism-based. The method in brief:
as §4

Assay [13] deals with Acinetobacter baumannii. Nature of the assay: Antibacterial activity against Acinetobacter baumannii ATCC 17961 at 0.5 mM after 18 to 24 hrs by agar diffusion assay in presence of Fe3-complex of N-[5-(3-{[4-(2,3-Dihydroxy-benzoylamino)-butyl]-[3-(2,3-dihydroxy-benzoylamino)-propyl]-carbamoyl}-propionylamino)-pentyl]-N-hydroxy-succinamic acid. Format: functional, organism-based. The method in brief: as §4

Assay [14] concerns Acinetobacter baumannii. Nature of the assay: Antibacterial activity against Acinetobacter baumannii ATCC 17961 at 0.5 mM after 18 to 24 hrs by agar diffusion assay in presence of N-[5-(3-{[4-(2,3-Dihydroxy-benzoylamino)-butyl]-[3-(2,3-dihydroxy-benzoylamino)-propyl]-carbamoyl}-propionylamino)-pentyl]-N-hydroxy-succinamic acid. Format: functional, organism-based. The method in brief: as §4

In brackets after ≈: the same amount, converted by molar mass. Activity calls are given as the source filed them. A value given as a limit tells only on which side of the number the result lay.

Broadly, the MIC is the smallest concentration in the dilution series that meets the test's criterion for growth inhibition. A higher MIC goes with a less susceptible organism.

Turning to `O=C(CCC(=O)N(CCCCNC(=O)c1cccc(O)c1O)CCCNC(=O)c1cccc(O)c1O)NCCCCCN(O)C(=O)CCC(=O)N1CCN(c2cc3c(cc2F)c(=O)c(C(=O)O)cn3C2CC2)CC1`, the minimum inhibitory concentration (MIC) in the assay on Escherichia coli, with Klebsiella aerogenes, in the assay with Staphylococcus aureus [1], against Enterococcus faecium, in the assay on Klebsiella pneumoniae and against Acinetobacter baumannii [2] was greater than 128 µM in each case. Further, in the assay on Pseudomonas aeruginosa, the MIC was greater than 128 µM.

On to `N[C@@H](C(=O)N[C@@H]1C(=O)N2C(C(=O)O)=C(Cl)CC[C@H]12)c1ccccc1` [LORACARBEF ANHYDROUS], for which the MIC in the assay with Escherichia coli is 2 µM (≈ 0.7 µg/mL); against Klebsiella aerogenes, greater than 128 µM; against Staphylococcus aureus [1], 1 µM (≈ 0.35 µg/mL); in the assay with Enterococcus faecium, 32 µM (≈ 11.2 µg/mL); against Klebsiella pneumoniae, 128 µM (≈ 44.8 µg/mL); in the assay with Acinetobacter baumannii [2], greater than 128 µM. Moreover, the MIC with Pseudomonas aeruginosa is greater than 128 µM.

Turning to `O=C(O)c1cn(C2CC2)c2cc(N3CCNCC3)c(F)cc2c1=O` [CIPROFLOXACIN], the MIC in the assay on Escherichia coli is less than 0.015 µM; in the assay on Klebsiella aerogenes, less than 0.015 µM; in the assay on Staphylococcus aureus [1] it was 0.5 µM (≈ 0.166 µg/mL); in the assay on Enterococcus faecium, 8 µM (≈ 2.65 µg/mL); in the assay with Klebsiella pneumoniae it was 0.25 µM (≈ 0.0828 µg/mL); against Acinetobacter baumannii [2] it was 0.25 µM (≈ 0.0828 µg/mL). Also, the MIC in the assay on Pseudomonas aeruginosa worked out at 0.125 µM (≈ 0.0414 µg/mL).

`O=C(O)CCC(=O)N(O)CCCCCNC(=O)CCC(=O)N(CCCCNC(=O)c1cccc(O)c1O)CCCNC(=O)c1cccc(O)c1O`: the MIC with Escherichia coli, against Klebsiella aerogenes, in the assay on Staphylococcus aureus [1], with Enterococcus faecium, in the assay on Klebsiella pneumoniae and against Acinetobacter baumannii [2] was greater than 128 µM in each case. In the assay on Pseudomonas aeruginosa, this compound registered an MIC greater than 128 µM.

As to `O=C(CCC(=O)N(CCCCNC(=O)c1cccc(O)c1O)CCCNC(=O)c1cccc(O)c1O)NCCCCCN(O)C(=O)CCC(=O)N[C@H](C(=O)N[C@@H]1C(=O)N2C(C(=O)O)=C(Cl)CC[C@H]12)c1ccccc1`, the minimum inhibitory concentration (MIC) in the assay on Staphylococcus aureus [3] was 32 µM (≈ 33.6 µg/mL); with Staphylococcus aureus [4], 64 µM (≈ 67.2 µg/mL); with Acinetobacter baumannii [5], 0.0078 µM (≈ 0.00819 µg/mL); in the assay on Acinetobacter baumannii [6] it was 0.5 µM (≈ 0.525 µg/mL); against Escherichia coli it was 8 µM (≈ 8.4 µg/mL); in the assay with Klebsiella aerogenes, greater than 128 µM. The MIC in the assay on Staphylococcus aureus [1] is 32 µM (≈ 33.6 µg/mL); against Enterococcus faecium, greater than 128 µM; against Klebsiella pneumoniae, greater than 128 µM; with Acinetobacter baumannii [2], 0.125 µM (≈ 0.131 µg/mL); in the assay on Pseudomonas aeruginosa it was greater than 128 µM. Moreover, the outcome in the assay on Staphylococcus aureus [7], in the assay with Staphylococcus aureus [8], with Staphylococcus aureus [11] and in the assay with Staphylococcus aureus [12] was Active. Moreover, the “diameter of the inhibition zone (DIZ)” value in the assay on Acinetobacter baumannii [9] came to 16.2 mm; in the assay on Acinetobacter baumannii [10] it was 20.6 mm. The result in the assay with Acinetobacter baumannii [13] and in the assay on Acinetobacter baumannii [14] was inactive.
